Measurements as given in ChEMBL document CHEMBL1221267, “Synthesis, in vitro and in vivo evaluation of 3-arylisoquinolinamines as potent antitumor agents” (Bioorg Med Chem Lett, 2010).

Legend:
SK-MEL-28 = assay: Antitumor activity against human SK-MEL-28 by sulforhodamine B assay; type: functional, cell-based
Summary of the method: (§1)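 Human tumour lines from ATCC; growth inhibition by sulforhodamine B staining, absorbance read at 530 nm; IC50 taken as the drug concentration inhibiting cell growth by 50%, calculated by curve fitting.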

MDA-MB-231 = assay: Antitumor activity against human MDA-MB-231 by sulforhodamine B assay; type: functional, cell-based; summary of the method: as §1
PC-3 = assay: Antitumor activity against human PC3 by sulforhodamine B assay; type: functional, cell-based; summary of the method: as §1
PANC-1 = assay: Antitumor activity against human PANC1 by sulforhodamine B assay; type: functional, cell-based; summary of the method: as §1
CAKI-1 = assay: Antitumor activity against human Caki1 by sulforhodamine B assay; type: functional, cell-based; summary of the method: as §1
OVCAR-3 = assay: Antitumor activity against human OVCAR-3 by sulforhodamine B assay; type: functional, cell-based; summary of the method: as §1
SNB-19 = assay: Antitumor activity against human SNB19 by sulforhodamine B assay; type: functional, cell-based; summary of the method: as §1
HCT-116 [1] = assay: Antitumor activity against human HCT116 by sulforhodamine B assay; type: functional, cell-based; summary of the method: as §1
HCT-15 [2] = assay: Cell cycle arrest in human HCT15 cells assessed as accumulation at sub-G1 phase at 10 nM after 24 hrs using propidium iodide staining by flow cytometry; type: functional
Summary of the method: (§2)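 HCT-15 cells plated at about 10^6 per 100-mm dish, grown 24 h, then given fresh medium with compound. Harvested by trypsinization at 24 h and 48 h, fixed in 70% ethanol, stained with 0.2% NP-40, RNase A (30 µg/ml) and propidium iodide (50 µg/ml) in phosphate–citrate buffer pH 7.2. DNA content by flow cytometry, at least 20,000 cells per analysis.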

Mus musculus [3] = assay: Toxicity in BALB/c mouse assessed as change in body weight at 10 mg/kg, ip qd thrice a week from day 10 to day 29; type: organism-based; parameters: dose 10 mg/kg, route intraperitoneal; settings: in vivo
Summary of the method: (§3)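 Female athymic BALB/c nu/nu mice, six weeks old, carrying subcutaneous right-flank HCT-15 xenografts (1×10^6 cells in 0.2 ml RPMI). Dosed 10 mg/kg/day ip three times weekly, days 10–29, in 5% Cremophor/5% ethanol in PBS; vehicle-only controls. Body weight monitored alongside caliper tumour measurements every 3–5 days.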

HCT-15 [4] = assay: Antitumor activity against human paclitaxel-resistant HCT15 by sulforhodamine B assay; type: functional, cell-based; summary of the method: as §1
HCT-15 [5] = assay: Cell cycle arrest in human HCT15 cells assessed as accumulation at G0/G1 phase at 1 nM after 24 hrs using propidium iodide staining by flow cytometry; type: functional; summary of the method: as §2
Mus musculus [6] = assay: Toxicity in BALB/c mouse at 10 mg/kg, ip qd thrice a week from day 10 to day 29; type: organism-based; parameters: dose 10 mg/kg, route intraperitoneal; settings: in vivo; summary of the method: as §3
HCT-116 [7] = assay: Resistant index, ratio of IC50 for paclitacel-resistant human HCT15 cells to IC50 for human HCT116 cells; type: functional
Summary of the method: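 Index computed as IC50 in HCT-15 divided by IC50 in HCT 116, both from sulforhodamine B growth inhibition with absorbance at 530 nm.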

HCT-15 [8] = assay: Cell cycle arrest in human HCT15 cells assessed as accumulation at S phase at 10 nM after 24 hrs using propidium iodide staining by flow cytometry; type: functional; summary of the method: as §2
HCT-15 [9] = assay: Cell cycle arrest in human HCT15 cells assessed as accumulation at G2/M phase at 1 nM after 24 hrs using propidium iodide staining by flow cytometry; type: functional; summary of the method: as §2
HCT-15 [10] = assay: Cell cycle arrest in human HCT15 cells assessed as accumulation at sub-G1 phase at 10 nM after 48 hrs using propidium iodide staining by flow cytometry; type: functional; summary of the method: as §2
HCT-15 [11] = assay: Antitumor activity against paclitaxel-resistant human HCT15 cells xenografted in BALB/c mouse assessed as tumor growth inhibition at 10 mg/kg, ip qd thrice a week from day 10 to day 29; type: functional; settings: HCT-15, ip, route intraperitoneal
Summary of the method: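 Female athymic BALB/c nu/nu mice, six weeks old, received 1 × 10^6 paclitaxel-resistant HCT-15 cells in 0.2 ml RPMI subcutaneously in the right flank. Once tumors were in range, mice were assigned to groups. Dosing was 10 mg/kg/day ip in 5% Cremophor plus 5% ethanol in PBS, three times weekly, days 10–29. Tumor diameters were measured by caliper every 3–5 days. Body weight was monitored.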

HCT-15 [12] = assay: Cell cycle arrest in human HCT15 cells assessed as accumulation at G0/G1 phase at 10 nM after 48 hrs using propidium iodide staining by flow cytometry; type: functional; summary of the method: as §2
HCT-15 [13] = assay: Cell cycle arrest in human HCT15 cells assessed as accumulation at G0/G1 phase at 1 nM after 48 hrs using propidium iodide staining by flow cytometry; type: functional; summary of the method: as §2
HCT-15 [14] = assay: Cell cycle arrest in human HCT15 cells assessed as accumulation at sub-G1 phase at 1 nM after 48 hrs using propidium iodide staining by flow cytometry; type: functional; summary of the method: as §2
HCT-15 [15] = assay: Cell cycle arrest in human HCT15 cells assessed as accumulation at G2/M phase at 1 nM after 48 hrs using propidium iodide staining by flow cytometry; type: functional; summary of the method: as §2
HCT-15 [16] = assay: Cell cycle arrest in human HCT15 cells assessed as accumulation at G0/G1 phase at 10 nM after 24 hrs using propidium iodide staining by flow cytometry; type: functional; summary of the method: as §2
HCT-15 [17] = assay: Cell cycle arrest in human HCT15 cells assessed as accumulation at S phase at 1 nM after 24 hrs using propidium iodide staining by flow cytometry; type: functional; summary of the method: as §2
HCT-15 [18] = assay: Cell cycle arrest in human HCT15 cells assessed as accumulation at G2/M phase at 10 nM after 48 hrs using propidium iodide staining by flow cytometry; type: functional; summary of the method: as §2
HCT-15 [19] = assay: Cell cycle arrest in human HCT15 cells assessed as accumulation at sub-G1 phase at 1 nM after 24 hrs using propidium iodide staining by flow cytometry; type: functional; summary of the method: as §2
HCT-15 [20] = assay: Cell cycle arrest in human HCT15 cells assessed as accumulation at S phase at 10 nM after 48 hrs using propidium iodide staining by flow cytometry; type: functional; summary of the method: as §2
HCT-15 [21] = assay: Cell cycle arrest in human HCT15 cells assessed as accumulation at G2/M phase at 10 nM after 24 hrs using propidium iodide staining by flow cytometry; type: functional; summary of the method: as §2

Row | Compound | IC50 (SK-MEL-28) | IC50 (MDA-MB-231) | IC50 (PC-3) | IC50 (PANC-1) | IC50 (CAKI-1) | IC50 (OVCAR-3) | IC50 (SNB-19) | IC50 (HCT-116 [1]) | other results
1 | Cc1ccc2cc(-c3ccccc3F)nc(N)c2c1 | 1620 nM | 720 nM | 2760 nM | 2140 nM | 590 nM | 910 nM | 2200 nM | 1220 nM | 
2 | COc1ccccc1-c1cc2cc(C)ccc2c(N)n1 | 800 nM | 440 nM | > 3000 nM | 930 nM | 350 nM | 490 nM | 1130 nM | 670 nM | 
3 | COc1cc(OC)cc(-c2cc3ccc(N(C)C)cc3c(N)n2)c1 | 45 nM | 27 nM | 48 nM | 26 nM | 38 nM | 25 nM | 57 nM | 29 nM | 
4 | Cc1ccc2cc(-c3c(C)cccc3C)nc(N)c2c1 | 120 nM | 51 nM | 120 nM | 79 nM | 48 nM | 75 nM | 120 nM | 74 nM | 
5 | Cc1ccc2c(N)nc(-c3ccccc3F)cc2c1 | 1070 nM | 550 nM | 1840 nM | 1590 nM | 460 nM | 570 nM | 1510 nM | 700 nM | 
6 | COc1cccc(-c2cc3cc(N(C)C)ccc3c(N)n2)c1 | 110 nM | 59 nM | 190 nM | 110 nM | 68 nM | 71 nM | 94 nM | 64 nM | 
7 | COc1cc2cc(-c3cccc(C)c3)nc(N)c2cc1OC | 1120 nM | 790 nM | 2500 nM | 2270 nM | 1780 nM | 580 nM | 1560 nM | 2320 nM | 
8 | COc1cccc(-c2cc3ccc(N(C)C)cc3c(N)n2)c1.Cl | 32 nM | 21 nM | 19 nM | 19 nM | 22 nM | 14 nM | 32 nM | 17 nM | Activity (HCT-15 [2]): 19.6%; Activity (Mus musculus [3]): Non-toxic; IC50 (HCT-15 [4]): 15 nM; Activity (HCT-15 [5]): 50.78%; Activity (Mus musculus [6]): Non-toxic; Ratio IC50 (HCT-116 [7]): 0.88; Activity (HCT-15 [8]): 21.28%; Activity (HCT-15 [9]): 20.2%; Activity (HCT-15 [10]): 24.76%; inhibition in vivo at 10 mg/kg (HCT-15 [11]): 69.2%; Activity (HCT-15 [12]): 68.67%; Activity (HCT-15 [13]): 59.52%; Activity (HCT-15 [14]): 3.78%; Activity (HCT-15 [15]): 17.2%; Activity (HCT-15 [16]): 62.51%; Activity (HCT-15 [17]): 29.02%; Activity (HCT-15 [18]): 12.74%; Activity (HCT-15 [19]): 0.9%; Activity (HCT-15 [20]): 18.59%; Activity (HCT-15 [21]): 16.21%
9 | Cc1ccc2c(N)nc(-c3ccccc3C)cc2c1 | 350 nM | 150 nM | 240 nM | 240 nM | 120 nM | 150 nM | 260 nM | 190 nM | 
10 | COc1ccc(-c2cc3ccc(N(C)C)cc3c(N)n2)cc1OC | 330 nM | 150 nM | 230 nM | 190 nM | 170 nM | 140 nM | 250 nM | 180 nM | 
